Activity calls are given as the source filed them.
Key:
[1] = target: T1, Protein cereblon/Indoleamine 2,3-dioxygenase 1 (Homo sapiens, UniProt P14902+Q96SW2); test: Protac activity at IDO1/CRBN in IFNgamma-stimulated human U87 cells assessed as IDO1 degradation by measuring decrease in protein level measured after 24 hrs by Western blotting analysis; assay type: cell-based; conditions: dose 0.1-10 µM, DDE = dose-dependent effect
Procedure, shortened: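 U87 cells given human IFNγ 50 ng/mL for 24 h to induce IDO1, then PROTAC over a dose range starting at 0.01 μM and rising to 30 μM for 24 h. Western blot read-out. IDO1 band densitometry normalized to untreated samples and fitted to give DC50, the concentration giving 50% IDO1 degradation. n = 3 independent experiments, mean ± SEM.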
Target sequence in this assay (P14902 whole entry, looked up): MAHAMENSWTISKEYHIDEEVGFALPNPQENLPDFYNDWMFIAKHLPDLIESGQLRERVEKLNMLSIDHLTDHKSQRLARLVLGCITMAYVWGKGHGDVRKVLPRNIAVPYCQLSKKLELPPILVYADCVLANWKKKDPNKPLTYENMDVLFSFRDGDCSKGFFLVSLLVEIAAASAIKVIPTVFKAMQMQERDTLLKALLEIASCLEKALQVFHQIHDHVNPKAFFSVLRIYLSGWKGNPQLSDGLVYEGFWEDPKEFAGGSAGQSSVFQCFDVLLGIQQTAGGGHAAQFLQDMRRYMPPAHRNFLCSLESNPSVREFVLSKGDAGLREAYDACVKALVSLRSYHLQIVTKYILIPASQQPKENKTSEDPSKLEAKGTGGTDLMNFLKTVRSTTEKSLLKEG
Target sequence in this assay (Q96SW2 whole entry, looked up): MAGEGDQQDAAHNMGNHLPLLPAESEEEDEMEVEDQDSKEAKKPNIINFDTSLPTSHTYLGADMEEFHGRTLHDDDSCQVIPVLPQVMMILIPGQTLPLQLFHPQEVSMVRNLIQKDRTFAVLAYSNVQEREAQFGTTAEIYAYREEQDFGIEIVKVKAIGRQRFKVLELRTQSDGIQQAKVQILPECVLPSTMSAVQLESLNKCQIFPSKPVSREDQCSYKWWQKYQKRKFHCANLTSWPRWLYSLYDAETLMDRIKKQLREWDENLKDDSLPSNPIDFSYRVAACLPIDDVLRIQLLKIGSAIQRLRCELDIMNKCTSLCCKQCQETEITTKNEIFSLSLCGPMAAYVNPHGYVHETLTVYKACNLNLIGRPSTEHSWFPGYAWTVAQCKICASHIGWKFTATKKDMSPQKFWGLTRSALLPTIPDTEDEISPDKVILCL

[2] = target: T1, Protein cereblon/Indoleamine 2,3-dioxygenase 1; test: Protac activity at IDO1/CRBN in human U87 cells assessed as IDO1 degradation at 10 uM measured after compound washout by Western blotting analysis relative to control; assay type: cell-based
Procedure, shortened: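 U87 cells exposed to PROTAC for 24 h, after which compound was fully withdrawn from the medium and culture continued without it for up to 48 h. IDO1 levels then assessed by western blot.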
Target sequence in this assay (P14902 whole entry, looked up): as the sequence (P14902 whole entry, looked up) above
Target sequence in this assay (Q96SW2 whole entry, looked up): as the sequence (Q96SW2 whole entry, looked up) above

[3] = target: T1, Protein cereblon/Indoleamine 2,3-dioxygenase 1; test: Binding affinity to CRBN /IDO1 (unknown origin) assessed as ternary complex stability by measuring half-life by bio-layer interferometry assay; assay type: protein assay
Procedure, shortened: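 For the ternary complex, compound was preincubated with a 25-fold molar excess of CRBN, and binding of this binary complex to IDO1 was followed in real time.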
Target sequence in this assay (P14902 whole entry, looked up): as the sequence (P14902 whole entry, looked up) above
Target sequence in this assay (Q96SW2 whole entry, looked up): as the sequence (Q96SW2 whole entry, looked up) above

Ido1/Crbn (Mus musculus) = Ido1/Crbn (Mus musculus) (UniProt P28776+Q8C7D2); test: Protac activity at IDO1/CRBN in IFNgamma-stimulated mouse GL261 cells assessed as IDO1 degradation by measuring decrease in intracellular protein level measured after 24 hrs by Western blotting analysis; assay type: cell-based; conditions: dose 1-10 µM, DDE = dose-dependent effect
[4] = Drug uptake in C57BL/6 mouse brain at 25 mg/kg, ip measured after 6 hrs by equilibrium dialysis; assay type: ADME, organism-based; conditions: in vivo
Procedure, shortened: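 C57BL/6 mice received a single 25 mg/kg ip dose. Serum and brain were sampled at 0 to 24 h and the drug was quantified by mass spectrometry (n = 3 mice/dose). Binding to mouse brain homogenate was measured by 6 h equilibrium dialysis.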

Mus musculus [5] = test: In vivo Protac activity at IDO1/CRBN in luciferase-modified GL261 cells engrafted mouse cancer model assessed as increase in survival time measured at 25 mg/kg, ip treated 14 days post tumor implantation; conditions: time 14 day
[6] = Drug uptake in C57BL/6 mouse brain at 10 to 100 mg/kg, ip treated 5 days/week for 3 weeks by LC/MS/MS analysis; assay type: ADME, organism-based; conditions: in vivo, 504 h, dose 10-100 mg/kg
Procedure, shortened: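 Male C57BL/6 mice dosed ip at 10, 25, 50 or 100 mg/kg, 5 days/week for 3 weeks, alongside vehicle. After 3 weeks, serum and brain homogenate were analysed by mass spectrometry for drug level; mean ± SEM, n = 3 mice/dose.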

[7] = target: T1, Protein cereblon/Indoleamine 2,3-dioxygenase 1; test: Protac activity at CRBN/IDO1 in IFNgamma-stimulated human U87 cells assessed as decrease in kynurenine level measured after 24 hrs by Ehrlich's test; assay type: cell-based; conditions: DDE = dose-dependent effect
Procedure, shortened: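 U87 or GBM43 cells given compound together with 50 ng/mL IFNγ for 24 h. Supernatant kynurenine was measured with Ehrlich's reagent. Cells cultured without IFNγ served as control.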
Target sequence in this assay (P14902 whole entry, looked up): as the sequence (P14902 whole entry, looked up) above
Target sequence in this assay (Q96SW2 whole entry, looked up): as the sequence (Q96SW2 whole entry, looked up) above

[8] = target: T1, Protein cereblon/Indoleamine 2,3-dioxygenase 1; test: Protac activity at CRBN/IDO1 in IFNgamma-stimulated human PC-3 cells assessed as decrease in kynurenine level at 10 uM measured after 24 hrs by Ehrlich's test; assay type: cell-based
Target sequence in this assay (P14902 whole entry, looked up): as the sequence (P14902 whole entry, looked up) above
Target sequence in this assay (Q96SW2 whole entry, looked up): as the sequence (Q96SW2 whole entry, looked up) above

[9] = target: T1, Protein cereblon/Indoleamine 2,3-dioxygenase 1; test: Protac activity at CRBN/IDO1 in IFNgamma-stimulated human CD18 cells assessed as decrease in kynurenine level at 10 uM measured after 24 hrs by Ehrlich's test; assay type: cell-based; conditions: CD18 cell
Target sequence in this assay (P14902 whole entry, looked up): as the sequence (P14902 whole entry, looked up) above
Target sequence in this assay (Q96SW2 whole entry, looked up): as the sequence (Q96SW2 whole entry, looked up) above

[10] = target: T1, Protein cereblon/Indoleamine 2,3-dioxygenase 1; test: Protac activity at IDO1/CRBN in IFNgamma-stimulated human DIPG007 cells assessed as IDO1 degradation measured after 24 hrs by Western blotting analysis; assay type: cell-based; conditions: HSJD-DIPG-007, dose 0.1-10 µM, DDE = dose-dependent effect
[11] = Drug uptake in C57BL/6 mouse liver at 50 mg/kg, ip treated 5 days/week for 3 weeks by LC/MS/MS analysis; assay type: ADME, organism-based; conditions: in vivo, 504 h
Mus musculus [12] = test: In vivo Protac activity at IDO1/CRBN in GL261 cells expressing mIDO1 cDNA mouse model assessed as decrease in IDO1 protein level in tumor measured at 25 mg/kg, ip
[13] = target: T1, Protein cereblon/Indoleamine 2,3-dioxygenase 1; test: Protac activity at CRBN/IDO1-FLAG expressed in human U87 cells assessed as IDO1 degradation measured at 1 to 10 uM after 24 hrs by Western blotting analysis; assay type: cell-based; conditions: dose 1-10 µM
[14] = Cmax in C57BL/6 mouse plasma at 25 mg/kg, ip; assay type: ADME, organism-based; set-up: dose 25 mg/kg, route ip
[15] = Drug uptake in C57BL/6 mouse pancreas at 100 mg/kg, ip treated 5 days/week for 3 weeks by LC/MS/MS analysis; assay type: ADME, organism-based; conditions: in vivo, 504 h
[16] = target: T1, Protein cereblon/Indoleamine 2,3-dioxygenase 1; test: Protac activity at IDO1/CRBN in IFNgamma-stimulated human CD18 cells assessed as IDO1 degradation by measuring decrease in intracellular protein level measured after 24 hrs by Western blotting analysis; assay type: cell-based; conditions: CD18 cell, DDE = dose-dependent effect
[17] = target: T1, Protein cereblon/Indoleamine 2,3-dioxygenase 1; test: Protac activity at CRBN/IDO1 in IFNgamma-stimulated human OVCAR-5 cells assessed as decrease in kynurenine level at 10 uM measured after 24 hrs by Ehrlich's test; assay type: cell-based
[18] = target: T1, Protein cereblon/Indoleamine 2,3-dioxygenase 1; test: Protac activity at CRBN/IDO1-HA expressed in human U87 cells assessed as IDO1 degradation in intracellular nuclear compartment measured at 1 to 10 uM after 24 hrs by Western blotting analysis; assay type: subcellular; conditions: Nucleus, dose 1-10 µM
[19] = target: T1, Protein cereblon/Indoleamine 2,3-dioxygenase 1; test: Protac activity at IDO1/CRBN in IFNgamma-stimulated human PBMC cells isolated form GBM patient assessed as IDO1 degradation by measuring decrease in intracellular protein level measured after 24 hrs by Western blotting analysis; assay type: cell-based; conditions: DDE = dose-dependent effect
[20] = target: T1, Protein cereblon/Indoleamine 2,3-dioxygenase 1; test: Protac activity at IDO1/CRBN in IFNgamma-stimulated human GBM43 cells assessed as IDO1 degradation measured after 24 hrs by Western blotting analysis; assay type: cell-based, GBM43 cell
Procedure, shortened: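 GBM43 cells stimulated with 50 ng/mL human IFNγ for 24 h, then treated across 0.01 to 30 μM for 24 h. IDO1 was quantified by western blot densitometry as percent of IFNγ-induced untreated level. DC50 came from the dose-response curve; n = 3 independent experiments, mean ± SEM.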

[21] = target: T1, Protein cereblon/Indoleamine 2,3-dioxygenase 1; test: Protac activity at IDO1/CRBN in IFNgamma-stimulated human GBM43 cells assessed as IDO1 degradation by measuring decrease in protein level measured at 10 uM for 16 to 96 hrs by Western blotting analysis; assay type: cell-based; conditions: GBM43 cell, time 16-96 hrs
[22] = target: T1, Protein cereblon/Indoleamine 2,3-dioxygenase 1; test: Protac activity at CRBN/IDO1-FLAG expressed in human U87 cells assessed as IDO1 degradation in intracellular cytoplasmic compartment measured at 1 to 10 uM after 24 hrs by Western blotting analysis; assay type: subcellular; conditions: Cytoplasm, dose 1-10 µM

Chain of Ido1/Crbn (Mus musculus) (P28776 whole entry, looked up): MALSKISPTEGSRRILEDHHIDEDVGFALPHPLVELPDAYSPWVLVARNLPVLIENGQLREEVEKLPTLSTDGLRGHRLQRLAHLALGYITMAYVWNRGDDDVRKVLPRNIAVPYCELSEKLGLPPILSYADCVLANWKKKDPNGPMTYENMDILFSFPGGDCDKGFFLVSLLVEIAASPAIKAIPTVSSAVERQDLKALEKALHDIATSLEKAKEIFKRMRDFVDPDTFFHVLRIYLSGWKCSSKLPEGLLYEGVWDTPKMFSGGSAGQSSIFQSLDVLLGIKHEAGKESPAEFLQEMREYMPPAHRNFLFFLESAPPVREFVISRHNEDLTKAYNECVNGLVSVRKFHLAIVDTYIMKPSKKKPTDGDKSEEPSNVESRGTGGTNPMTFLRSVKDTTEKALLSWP
Chain of Ido1/Crbn (Mus musculus) (Q8C7D2 whole entry, looked up): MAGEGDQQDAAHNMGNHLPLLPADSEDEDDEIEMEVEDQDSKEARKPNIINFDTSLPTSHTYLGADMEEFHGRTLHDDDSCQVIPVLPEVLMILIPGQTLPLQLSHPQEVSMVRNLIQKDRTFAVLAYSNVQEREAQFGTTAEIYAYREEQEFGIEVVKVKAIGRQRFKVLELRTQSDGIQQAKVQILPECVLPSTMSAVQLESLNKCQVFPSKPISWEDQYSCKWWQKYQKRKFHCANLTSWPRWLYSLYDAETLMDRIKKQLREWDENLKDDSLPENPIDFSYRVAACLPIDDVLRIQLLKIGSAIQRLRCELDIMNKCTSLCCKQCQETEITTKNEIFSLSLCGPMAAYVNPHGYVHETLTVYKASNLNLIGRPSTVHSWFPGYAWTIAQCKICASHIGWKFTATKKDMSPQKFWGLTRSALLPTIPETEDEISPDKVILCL

C[C@@H](C(=O)Nc1ccc(OC2CCN(C(=O)CCOCCOCCNc3cccc4c3C(=O)N(C3CCC(=O)NC3=O)C4=O)CC2)cc1)[C@H]1CC[C@@H](c2ccnc3ccc(F)cc32)CC1 (some centres undefined)
Active: Drug uptake [6] | Drug uptake [11] | Drug uptake [15]
544 nM: EC50 [20]
99.8%: Drug uptake [4]
45 days: Time (Mus musculus [5])
active: Activity [1] Dde | Activity [2] | Activity (Ido1/Crbn (Mus musculus)) Dde | inhibition [7] Dde | inhibition [8] | inhibition [9] | Activity [10] Dde | Activity (Mus musculus [12]) | Activity [13] | Activity [16] Dde | inhibition [17] | Activity [18] | Activity [19] Dde | Activity ([20]; GBM43 cell, dose 1-10 µM, DDE = dose-dependent effect) Dde | Activity [21] | Activity [22]
7.7 min: T1/2 [3]
365 µM: Cmax [14]

Source: ChEMBL document CHEMBL5150051, “Identification and Characterization of a Novel Indoleamine 2,3-Dioxygenase 1 Protein Degrader for Glioblastoma” (J Med Chem, 2022)
